In ChEMBL document CHEMBL4196022, “Alkynyl-containing phenylthiazoles: Systemically active antibacterial agents effective against methicillin-resistant Staphylococcus aureus (MRSA)” (Eur J Med Chem, 2018):
In brackets after ≈: the same amount, converted by molar mass.

How the values were obtained:
[1] = Apparent permeability from basolateral to apical side in human Caco2 cells at 10 uM after 60 mins by LC-MS/MS analysis; format: ADME, cell-based; conditions: caco-2, 1 h
Staphylococcus aureus [2] = experiment: Bactericidal activity against methicillin resistant vancomycin-resistant Staphylococcus aureus VRS11a up to 18 hrs by broth microdilution assay; format: functional; conditions: read-out: MBC99.9
Staphylococcus aureus [3] = experiment: Potency index, ratio of vancomycin MIC to compound MIC for antibacterial activity against vancomycin-resistant Staphylococcus aureus VRS11a; format: functional
Staphylococcus aureus [4] = experiment: Ratio of MBC to MIC for methicillin-resistant Staphylococcus aureus NRS107; format: functional
How it was run: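 MBC/MIC ratio. […] MBC by plating no-growth wells onto tryptic soy agar at 37 °C for at least 18 h; taken as the concentration giving 99.9% growth inhibition.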

Staphylococcus aureus [5] = experiment: Antibacterial activity against methicillin-resistant Staphylococcus aureus USA300 in Balb/c mouse skin infection model assessed as reduction in bacterial burden in wounded skin area at 2% administered topically twice daily for 5 consecutive days measured 12 hrs post last dose relative to control; format: functional; parameters: scale not given: the % may be the effect or the level left
How it was run: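 Female Balb/c mice, 8 weeks old, n=5 per group. Intradermal injection of 40 μL of 1.32×10^9 CFU/mL USA300; a wound formed by ~66 h. Treated topically with a 2% suspension in petroleum jelly twice daily for 5 days; the vehicle group served as control. Wounds excised 12 h after the last dose, homogenized in PBS and plated on mannitol salt agar; sites also observed for redness and swelling.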

Staphylococcus aureus [6] = experiment: Potency index, ratio of vancomycin MIC to compound MIC for antibacterial activity against vancomycin-resistant Staphylococcus aureus VRS10; format: functional

SMILES: C/C(=N\NC(=N)N)c1sc(-c2ccc(C#CC3CC3)cc2)nc1C
- Papp [1]: 0.35 ×10⁻⁶ cm/s
- MBC (Staphylococcus aureus [2]): 2 µg/mL (≈ 5.93 µM)
- Ratio (Staphylococcus aureus [3]): >100
- Ratio (Staphylococcus aureus [4]): <=3
- Activity (Staphylococcus aureus [5]): 73%
- Ratio (Staphylococcus aureus [6]): >100
